Only some compounds are listed: those with a hit (about 3% of all), similar ones and a draw of the others.
NRP1-CendR mod: modulators of CendR peptide binding to NRP-1, primary screen, biochemical, fluorescence polarization, uHTS; inhibition, % at 25 µM; FAM-RPARPAR peptide binding to NRP-1; Neuropilin-1 (Homo sapiens), O14786; AID 602438, 2012; 360,000 tested, 0.85% active;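 active = inhibition or corrected inhibition above about 18%, plus a signal ratio from 0.5 to 1.5, limit read from the data, passing the limit was not always enough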
PLCb3 inh: human PLC-beta3 inhibitors, primary screen, biochemical, fluorescence; 370,000 tested, 0.18% active; 1-phosphatidylinositol 4,5-bisphosphate phosphodiesterase beta-3 (Homo sapiens), Q01970; inhibition, % at 12.2 µM; Purified PLC-beta3, fluorogenic substrate; AID 720704, 2013; in the data active = inhibition above about 11%;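 note: 0% = median of compound wells on plate and 100% = full blocker control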
DDE Tn6 FP inh: inhibitors of Tn6 peptide binding to fibrin DD(E), primary screen, biochemical, fluorescence polarization, human fibrin, Tn6 probe. 370,000 tested, 0.21% active. inhibition, % at 8.3 µM. AID 720509, 2013. Fibrin DD(E) TRITC-Tn6 fluorescence polarization displacement. Fibrinogen beta chain (Homo sapiens), P02675;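 active = inhibition above a per-campaign cutoff: mean of compounds within control limits plus 3 SD, cut at about 15% in these data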;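 note: 0% = median of all compound wells on the plate and 100% = blocking peptide control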
KLK7 zymogen act: proKLK7 zymogen activators, primary screen, biochemical, fluorescence intensity; Kallikrein-7 (Homo sapiens), P49862; purified proKLK7, EDANS-DABCYL substrate fluorescence; 100% is mature enzyme control, 0% vehicle; activation, % at 7 µM; 370,000 tested, 0.9% active;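 active = activation above the mean of all tested compounds plus 3 SD, computed per campaign excluding outliers beyond control limits, cut at about 13% in these data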
DDE Tn7 FP inh: inhibitors of Tn7 peptide binding to fibrin DD(E), primary screen, biochemical, fluorescence polarization, human fibrin, Tn7 probe | FP displacement of FITC-Tn7 peptide from fibrin DD(E); 0% = median of compound wells per plate | inhibition, % at 8.3 µM | 370,000 tested, 0.13% active;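 active = inhibition above the mean of compounds falling within the control limits plus 3 SD of them, cut at about 14% in these data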;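 note: 0% = plate median of compound wells and 100% = 10 µM Aha-Tn7 peptide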
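Assay system: human fibrin DD(E). Input: DD(E) 2 µM final. Medium: Tris buffer with calcium and detergent, pH 7.8. Compound dosing: single point at 8.3 µM. Timing: 10 min plus 3 h, room temperature. Technique: fluorescence polarization of the labelled Tn7 tracer. Read-out: percent inhibition. Replicates: singlicate testing.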
PLC-gamma1 inh: PLC-gamma1 enzyme inhibitors, primary screen, biochemical, fluorescence, purified enzyme. 1-phosphatidylinositol 4,5-bisphosphate phosphodiesterase gamma-1 (Homo sapiens), P19174. fluorogenic substrate. 370,000 tested, 0.84% active. inhibition, % at 12.2 µM. AID 720700, 2013; in the data active = inhibition above about 9.5%
DDE Tn6 FP ctr: counter-screen for inhibitors of Tn6 peptide binding to fibrin DD(E). shares compounds with DDE Tn6 FP inh. TRITC-Tn6 fluorescence polarization displacement; 0% = median of compound wells, not DMSO. inhibition, % at 8.3 µM. 680 tested, 2% active. AID 720621;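 active = inhibition above the mean of test compounds lying between the control limits plus 3 SD of those, cut at about 14% in these data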;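 note: 0% = median of compound wells and 100% = wells with Aha-Tn7 blocking peptide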
DDE Tn6 confirm: inhibitors of Tn6 peptide binding to fibrin DD(E), confirmation, biochemical, fluorescence polarization, human fibrin, Tn6 probe. shares compounds with DDE Tn6 FP inh. FP displacement of TRITC-Tn6 peptide from DD(E); 0% = per-plate median of test wells. inhibition, % at 8.3 µM. 680 tested, 10% active. AID 720631, 2013;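 active = inhibition above the mean of compounds lying within the control limits plus 3 SD, cut at about 16% in these data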;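 note: 100% = high control wells holding a competing inhibitor peptide at 10 µM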
* hit, by the source's call; i = inactive; · = no result shown; + = active, no number; ! = a repeat was not active.

SMILES	NRP1-CendR mod	PLCb3 inh	DDE Tn6 FP inh	KLK7 zymogen act	DDE Tn7 FP inh	PLC-gamma1 inh	DDE Tn6 FP ctr	DDE Tn6 confirm
CN(CCO)c1cccc2c1S(=O)(=O)N(Cc1cn(Cc3cccc(C(F)(F)F)c3)nn1)Cc1ccccc1O2	·	-17	-3	0	2	-13	·	·
CC1(C)c2ccccc2N2CCC(=O)NC21/C=C/c1ccco1 (configuration not stated)	-62	-96	17*	0	5	-74	-7	-9
COC(=O)c1ccc(C(=O)OC)c(NC(=O)CSCC(=O)O)c1	0	-18	3	0	2	-12	·	·
Cc1ccc(S(=O)(=O)N(C)C)cc1NC(=O)c1cccs1	12	-3	17*	0	-1	3	-2	-5
Cc1ccc(NC(=O)CS(=O)CC(=O)Nc2ccccc2-c2ccc(C)o2)cc1 (configuration not stated)	-6	-36	22*	0	8	-16	-1	-3
CN(Cc1ccccc1)S(=O)(=O)c1cccc(C(=O)OCc2cccc(C(F)(F)F)c2)c1	·	1	2	0	-2	3	·	·
COc1cccc(CNC(=O)CCCN2C(=O)COc3ccc(C)cc32)c1OC	·	2	1	0	4	-1	·	·
CC1CCCCC1N(C(=O)c1cc(C2CC2)on1)C1CCCCCC1 (configuration not stated)	·	-2	-7	1	7	0	·	·
CN(CC(=O)N1CCc2ccccc21)S(=O)(=O)c1cccs1	-6	4	16*	0	-5	6	1	-4
COc1cc(/C=C(\C#N)C(=O)NCC2CCCO2)ccc1O (configuration not stated)	-18	-3	-3	-1	4	-1	·	·
O=C(c1coc(=O)c(Br)c1)N1CCOCC1	-20	-203	18*	-6	3	-197	-2	-4
CCN(Cc1nc2ccccc2c(=O)[nH]1)C(=O)COc1ccccc1Cc1ccccc1	-9	-4	0	1	1	0	·	·
CN1CCN(c2nc3c(c(=O)n(C)c(=O)n3C)n2Cc2ccccc2)CC1	-5	-3	6	0	7	0	·	·
O=C(N[C@@H]1C[C@@H]2O[C@@H](CO)CC[C@@H]2O[C@@H]1CCc1ccc(-c2ccccc2)cc1)c1cnccn1	·	-3	-8	0	-5	4	·	·
COc1cc(CC(=O)OCC(=O)NC2CCCCC2C)cc(OC)c1OC (configuration not stated)	6	-2	26*	0	8	0	-8	-9
O=C(Nc1cccc(F)c1)c1ccc(-n2cncn2)c2ccoc12	-3	-2	16*	0	2	-2	8	-6
CCC(=O)Nc1c(C#N)c2nc3ccccc3nc2n1C1CCCCC1	2	-79	-4	-13	-3	-61	·	·
CCCCCCCCN1C(=O)[C@@H](CC(=O)NCc2ccccc2)C[C@@]2(C(=O)OC)C1=C[C@H](COCc1ccccc1)O[C@@H]2C	·	-2	5	0	-3	-1	·	·
COc1ccc(Cn2cc(COC(=O)N3CCCC3)nn2)cc1	·	3	9	0	-6	2	·	·
O=C(CN(Cc1ccco1)S(=O)(=O)c1ccccc1)N/N=C/c1cccc(O)c1	11	1	16*	0	5	-2	-5	-9
CCOc1ccccc1N(CC(=O)N1CCCC1)S(C)(=O)=O	4	1	16*	-1	11	1	1	1
O=C(NCCc1c[nH]c2ccccc12)OCc1cn(-c2cccc(Cl)c2)nn1	·	-4	2	-1	-1	-3	·	·
N#Cc1ccc(NC(=O)CSc2n[nH]c(=O)n2C2CC2)cc1	5	-1	16*	0	3	-2	3	4
O=C(c1cc(-c2ccncc2)nc2ccccc12)N1CCCC(C(F)(F)F)C1 (configuration not stated)	-4	3	0	0	-3	3	·	·
COc1ccc2c(CC#N)c[nH]c2c1	-8	0	16*	0	2	0	2	2
SMILES	NRP1-CendR mod	PLCb3 inh	DDE Tn6 FP inh	KLK7 zymogen act	DDE Tn7 FP inh	PLC-gamma1 inh	DDE Tn6 FP ctr	DDE Tn6 confirm
CCCCCn1c(=O)[nH]c2cc(C(=O)NCCCN3CCC(C)CC3)ccc2c1=O	28*	-105	18*	-2	11	-71	-2	-8
Cc1ccc(C2CC(c3ccc(Cl)cc3)=NNC2=O)cc1 (configuration not stated)	-11	2	3	-1	2	1	·	·
CN1C(=O)NC(c2ccccc2[N+](=O)[O-])C2=C1CCCC2=O (configuration not stated)	117	-57	45*	1	5	-31	-6	20*
COC(=O)c1ccc2c(c1)SC1=C(CCCC1=O)N2	-20	-388	22*	-4	-1	-347	1	24*
Cc1[nH]c2ccccc2c1C(=O)C(=O)N1CCN(c2ccccc2Cl)CC1	-8	-12	3	1	3	-3	·	·
CCOC(=O)c1csc(NC(=O)C2CCCN(S(=O)(=O)c3ccc(Br)s3)C2)n1 (configuration not stated)	·	0	0	1	-7	-1	·	·
O=C1N=C(N2CCN(c3ccccc3)CC2)S/C1=C/c1ccco1	-18	-14	17*	0	3	-11	9	2
O=C(C1CCCCC1)N1CCN(c2ccccc2F)CC1	1	-3	42*	0	6	1	5	4
CCO/C(C)=N/Oc1cccc(N(C)C)c1	8	-13	19*	0	8	-13	3	2
O=C(O)c1ccccc1-c1c2cc(I)c(=O)c(I)c-2oc2c(I)c(O)c(I)cc12	142	-273	+	2	-98	-193	-156	93*
